The list is not random: actives were taken first. Their share in the collection is about 2.5%.
GSTO1 counter: counter-screen for RBBP9 inhibitors: inhibitors of human GSTO1; recombinant GSTO1, activity-based probe fluorescence polarization; inhibition, % at 5.96 µM; P78417; 300,000 compounds, 1.1% hits;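 active = inhibition above the campaign mean inhibition plus 3 SD, cut at about 35% in these data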;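 also: 0% = GSTO1-1 with DMSO and 100% = wells lacking GSTO1-1 enzyme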
TDP2 absorb: TDP2 (human) inhibition, absorbance primary screen. O95551. recombinant TDP2, T5PNP hydrolysis, p-nitrophenol absorbance 415 nm. inhibition, % at 12.8 µM. 370,000 compounds, 0.34% hits. AID 720702;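 active = inhibition above the mean of all tested compounds plus 3 SD, set per campaign, cut at about 25% in these data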;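 also: 0% = DMSO with enzyme and 100% = buffer with substrate but no TDP2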
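Read-out basis: percent inhibition. System: recombinant human TDP2. Buffer or medium: Mg2+-containing Tris-HCl buffer, pH 7.5. Repeats: single replicate. Timing: reaction 2 h, 37 °C. Benchmarks: high control without enzyme, low control DMSO plus TDP2. Probe or stimulus: 5 mM T5PNP. Doses: 12.8 µM only. Measured by: epi absorbance of p-nitrophenol freed from T5PNP by hydrolysis.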
PRMT1 inh: PRMT1 (human) inhibition, primary screen | recombinant PRMT1, activity-based probe fluorescence polarization | inhibition, % at 2.79 µM | 370,000 compounds, 1.3% hits | AID 652257;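 active = inhibition above about 21% made by adding two undisclosed values, limit read from the data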
PAD4 FP inh: PAD4 (human) enzyme inhibition. Q9UM07. recombinant PAD4, RCA probe fluorescence polarization. inhibition, % at 6.36 µM. 330,000 compounds, 0.41% hits. AID 485272;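 active = percent inhibition above a cutoff equal to the mean of all tested compounds plus 3 SD, cut at about 15% in these data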;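 also: 0% = PAD4 with RCA probe and DMSO and 100% = probe without PAD4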
eLon inh: E. coli protease La inhibition; purified E. coli Lon protease, fluorescence polarization; inhibition, % at 7.94 µM; P0A9M0; 360,000 compounds, 0.42% hits; in the data active = inhibition above about 13%, passing the limit was not always enough;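 also: 0% = enzyme with probe and DMSO and 100% = no enzyme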
PRMT1 inh conf: confirmation of human PRMT1 inhibitors; inhibition, % at 2.79 µM; AID 687036; recombinant His-PRMT1, activity-based probe fluorescence polarization; 3,300 compounds, 42% hits; shares compounds with PRMT1 inh;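 active = mean inhibition across replicates above the hit cutoff derived for the earlier primary screen, cut at about 22% in these data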
* hit, by the source's call; . = no result shown.

SMILES	GSTO1 counter	TDP2 absorb	PRMT1 inh	PAD4 FP inh	eLon inh	PRMT1 inh conf
CCCCNC(=S)N(CCO)Cc1cc2cc3c(cc2[nH]c1=O)OCCO3	6	-10	44*	1	-14	-4
Cc1ccc(NC(=O)CSc2ccc(-c3cccnc3)nn2)c(C)c1	6	-6	51*	-7	4	-2
COc1ccc(/C=C2/CCC(CN3CCOCC3)C2=O)cc1 (centres undefined)	.	3	53*	.	-3	61*
CC(=O)c1cccc(NC(=O)CSc2ccc(-c3ccco3)nn2)c1	10	18	54*	-1	-25	66*
Cc1ccc(-c2c3c([nH]c(=S)c2C#N)CCCC3)o1	15	8	50*	6	-2	31*
O=C(NC(NC(=O)c1ccccc1)c1cccc([N+](=O)[O-])c1)c1ccccc1	-6	4	1	2	-3	.
CCCCOc1ccc(C(=O)N(C)CC(=O)Nc2ccc(C)cc2)cc1	-2	0	0	2	2	.
CC(C)N1Cc2nnn(Cc3ccc(F)cc3)c2-c2cc(F)ccc2S1(=O)=O	.	-2	1	.	.	.
COC(=O)CC1=C(c2ccc([N+](=O)[O-])cc2)CCC1=O	.	6	60*	.	9	1
S=c1[nH]nc(-c2cc(-c3ccccc3)n[nH]2)n1N=Cc1c[nH]c2ccccc12	.	5	32*	.	.	24*
O=C(CSC1=NCCN1)NC(c1ccccc1)c1ccccc1	-16	11	41*	12	2	26*
S=C(CN1CCCC1=S)N1CCOCC1	7	21	-3	2	7	.
O=C(Nc1ccc([N+](=O)[O-])cc1)c1ccccc1F	8	-7	-2	2	0	.
Cc1ccc(S(=O)(=O)CCC(=O)c2cccc([N+](=O)[O-])c2)cc1	0	4	83*	5	-5	91*
Cc1ccc(S(=O)(=O)N2C3CCCCC3O[C@H]2CC(=O)c2cccc3ccccc23)cc1 (some centres undefined)	.	-4	-1	.	.	.
CCCCCCn1c(-c2cccs2)n[nH]c1=S	-7	-11	41*	-2	4	5
CCOC(=O)c1sc(NNC(=O)c2ccc(F)cc2)nc1C	-6	-5	42*	1	-2	2
NC(=O)C1(N2CCCCC2)CCN(C2CC(=O)N(CCc3ccccc3)C2=O)CC1 (centres undefined)	-5	0	44*	4	-5	-4
CCCC(=O)N1CCC[C@]2(CC[C@H](CCC#N)O2)C1	.	5	0	.	.	.
C[C@@H]1CCN(C2CC2)S(=O)(=O)c2c(cccc2N2CC[C@H](O)C2)O1	.	-3	1	.	.	.
CCOC(=S)SCC(=O)Nc1nc(-c2ccc(Br)cc2)cs1	-7	0	11	15	-7	.
Cc1ccc(CN(CC2CCCO2)C(=O)CN2C(=O)C(C(C)C)Oc3ccccc32)o1 (centres undefined)	5	2	32*	1	2	12
CCOC(=O)c1ccc(N2C(=O)CC(N3CCCC(C)C3)C2=O)cc1 (centres undefined)	7	-2	8	-2	-3	.
Cc1cc(OC(=O)Nc2ccccc2)ccc1Cl	.	9	1	.	-6	.
COC[C@H]1CCCN1c1ccc2c(c1)O[C@H]1CCN(C1)S2(=O)=O	.	2	6	.	.	.
SMILES	GSTO1 counter	TDP2 absorb	PRMT1 inh	PAD4 FP inh	eLon inh	PRMT1 inh conf
COc1cccc(/C=C2\CC3(OC(=O)c4cccc(F)c4)CCCN2C3)c1 (centres undefined)	.	5	1	.	.	.
O=C(O)CN1C(=O)/C(=C\c2ccccc2OCc2ccc(F)cc2)SC1=S	-6	-8	25*	-2	3	-1
NC(=O)c1ccc(NCCc2cccs2)cc1	.	0	0	.	2	.
CC(=O)Nc1ccc(SC[C@H](Cc2ccccc2)N2CC[C@@H](C(C)(C)C)CCC2=O)cc1	.	-28	52*	6	-1	39*
C=CCc1c(O)nc(SCC(=O)c2ccccc2)[nH]c1=O	4	11	46*	-1	-8	57*
COc1cc(C2CC(=O)C3=C(C2)Nc2ncnn2C3c2cccs2)cc(OC)c1OC (centres undefined)	15	3	-1	7	-10	.
CC1CCN(C2CC(=O)N(c3ccc(Br)cc3Br)C2=O)CC1 (centres undefined)	7	-2	64*	-3	-5	16
O=C(O)CCN1C(=O)/C(=C/c2ccc(-c3nc4ccccc4s3)o2)SC1=S	-5	-6	69*	0	-8	23*
Oc1ccc(N2CCN(CC(O)c3ccccc3)CC2)cc1 (centres undefined)	4	0	28*	4	0	6
COC(=O)[C@H](C(C)C)N1Cc2nnn(Cc3ccc(C)cc3)c2-c2ccccc2S1(=O)=O	.	4	4	.	.	.
COc1ccc(-n2nc3ccc(NS(C)(=O)=O)cc3n2)cc1Cl	-6	6	-2	-1	-7	.
O=C(C1CCCN(C2CC(=O)N(c3ccc(F)cc3)C2=O)C1)N1CCCC1 (centres undefined)	.	20	16	.	-7	.
S=c1[nH]c(-c2ccccc2)cn1/N=C/c1cccs1	-3	-11	45*	-2	-3	22*
OCCn1c(-c2ccc3c(c2)OCO3)csc1=Nc1ccccc1	4	3	32*	5	4	1
Cc1ccc(C)c(C(O)c2ncc(-c3ccc(F)cc3)[nH]2)c1 (centres undefined)	.	2	0	.	-19	.
CCOC(=O)c1c(NC(=O)CN2CCCCC2)sc(CN(C)C)c1-c1ccccc1	5	-1	-3	5	11	.
COc1ccc(-n2c(SCC(=O)c3ccc4ccccc4c3)nnc2-c2ccccc2)cc1	.	1	-2	.	.	.
COc1ccccc1OCC(=O)Sc1ccc(C)cc1	5	5	39*	4	-3	79*
CCC(/C=C1\Sc2ccc(OC)cc2N1CCO)=C\c1sc2ccc(OC)cc2[n+]1CCO	-168	4	70*	-137	-52	7
CC(C)n1nnnc1C1c2ccccc2C(=O)N1C1CC1 (centres undefined)	.	3	1	.	0	.
CCOC(=O)Cn1cc(CN2CCS(=O)(=O)N(Cc3ccc(C)cc3)C(C(=O)OC)C2)nn1 (centres undefined)	.	2	-1	.	.	.
COC(=O)[C@]12C[C@H](CC(=O)N3CCCC3)C(=O)N(Cc3ccc(Cl)cc3Cl)C1=C[C@H](COCc1ccccc1)O[C@@H]2C	.	3	6	.	.	.
O=C(NC(=S)Nc1cccc(S(=O)(=O)NC2=NCCC2)c1)c1cc(-c2ccco2)nc2ccccc12	7	-2	32*	-5	4	13
O=C(Nc1ccc(C2=CN(Cc3ccccc3)CCC2=O)cc1)OCc1ccccc1	.	2	-2	2	1	.
COc1ccc(Nc2cc(Nc3cc(OC)c(OC)c(OC)c3)ncn2)cc1	-4	-3	3	-2	-1	.
CN(C)CCC(=O)C(Cc1ccccc1)c1ccccc1 (centres undefined)	-5	-21	42*	-2	-4	32*

From PubChem BioAssay
